# Screening data: PubChem BioAssay, Sanford-Burnham Center for Chemical Genomics
# PfG6PD inh – PfG6PD (Plasmodium falciparum) enzyme inhibition; inhibition, % at 20 µM; AID 504690; PfGluPho enzyme, NADPH resazurin-diaphorase fluorescence; actives 0.78% (n = 350,000);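 active = inhibition reaching at least a set limit at 20 µM in the primary screen, cut at about 59% in these data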;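 also: 0% = DMSO wells with substrate and 100% = DMSO wells lacking glucose-6-phosphate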
# HKDC1 inhibitor – HKDC1 (human) hexokinase inhibition. inhibition, % at 20 µM. recombinant HKDC1, G6PDH/diaphorase resazurin coupled fluorescence. actives 0.16% (n = 340,000). Q2TB90;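 active = inhibition above about 35% when tested at 20 µM, limit read from the data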;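 also: plate controls were DMSO wells with enzyme for no effect and DMSO wells lacking enzyme for full effect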
# Target sequence (Q2TB90 whole entry, looked up): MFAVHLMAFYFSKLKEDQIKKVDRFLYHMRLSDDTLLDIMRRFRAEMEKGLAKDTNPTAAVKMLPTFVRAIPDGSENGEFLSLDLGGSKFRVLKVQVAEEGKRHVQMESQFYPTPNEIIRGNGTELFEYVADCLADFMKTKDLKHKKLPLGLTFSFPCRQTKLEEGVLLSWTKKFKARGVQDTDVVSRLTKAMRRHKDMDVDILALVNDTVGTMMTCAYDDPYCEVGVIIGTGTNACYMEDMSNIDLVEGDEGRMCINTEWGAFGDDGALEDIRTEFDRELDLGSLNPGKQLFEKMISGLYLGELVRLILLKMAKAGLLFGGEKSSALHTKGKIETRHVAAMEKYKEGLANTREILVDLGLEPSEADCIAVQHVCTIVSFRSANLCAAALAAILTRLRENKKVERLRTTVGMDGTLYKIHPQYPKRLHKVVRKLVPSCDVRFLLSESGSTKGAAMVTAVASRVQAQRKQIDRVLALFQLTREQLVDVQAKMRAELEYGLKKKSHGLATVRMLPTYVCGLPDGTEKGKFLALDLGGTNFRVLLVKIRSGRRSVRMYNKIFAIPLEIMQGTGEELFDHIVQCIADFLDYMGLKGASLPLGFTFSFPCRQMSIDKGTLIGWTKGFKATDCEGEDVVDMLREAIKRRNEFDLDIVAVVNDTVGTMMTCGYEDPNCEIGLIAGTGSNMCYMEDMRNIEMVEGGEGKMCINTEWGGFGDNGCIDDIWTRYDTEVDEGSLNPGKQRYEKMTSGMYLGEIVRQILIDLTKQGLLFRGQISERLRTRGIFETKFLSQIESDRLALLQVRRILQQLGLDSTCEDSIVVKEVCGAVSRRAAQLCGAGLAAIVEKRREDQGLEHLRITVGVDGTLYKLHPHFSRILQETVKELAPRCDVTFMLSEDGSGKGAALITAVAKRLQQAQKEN
#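 Assay system: in-house recombinant HK5 (HKDC1) enzyme. Input: HKDC1 at 5 µg/mL. Medium: Tris pH 8.0 buffer with MgCl2, Tween-20, BSA, BME. Dosing: single 20 µM dose. Schedule: 90 min reaction incubation at room temperature, dark. Signal: resazurin-to-resorufin fluorescence via G6PDH and diaphorase coupling, 525/613 nm. Controls: DMSO-enzyme wells negative, buffer-substituted wells positive.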
# Diaphorase inh – inhibits diaphorase or chemically oxidizes, flagging diaphorase assay artifacts; diaphorase resazurin-to-resorufin fluorescence, NADH, 16 min; bacterial (C. kluyveri) enzyme, not human; inhibition, % at 20 µM; actives 0.69% (n = 190,000);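 active = primary screen inhibition at 20 µM above a set limit, cut at about 50% in these data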;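 also: plate controls were DMSO with full reaction for no effect and wells lacking NADH for full effect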
#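 Test system: bacterial diaphorase enzyme (C. kluyveri); Quantity: 0.14 U/mL diaphorase, enzyme working solution; Times: reaction incubation of 16 min at room temperature; Measured by: fluorescence of resorufin formed from resazurin, Ex 544/Em 590 nm; Benchmarks: positive control minus NADH, DMSO neutral control.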
# Diaph act CS – activates diaphorase or chemically reduces, flagging diaphorase assay artifacts. Diaphorase/resazurin coupled assay, resorufin fluorescence, 16 min; active compounds read high; 1 = vehicle wells, 0 = NADH-free wells. activation factor at 20 µM. actives 0.005% (n = 190,000). AID 1229;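 active = diaphorase activity raised at least twofold by the compound at 20 µM; inactive = activation factor below 2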
#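 Material: purified diaphorase enzyme from Clostridium kluyveri; Also added: 0.114 mM NADH and 0.1 mM resazurin, final amounts; Doses: single compound dose of 20 µM, 1% DMSO final; Times: 16 min enzyme reaction, ambient temperature; Detection: resorufin fluorescence, excitation 544 nm, emission 590 nm; Measure: increased resorufin signal from activators or reducing compounds.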
# G6PDH CS – L. mesenteroides G6PDH inhibition counter-screen; inhibition, % at 5 µM; actives 0.12% (n = 200,000); AID 1020; Purified L. mesenteroides G6PDH, diaphorase/resazurin coupled fluorescence, 45 min; in the data active = inhibition above about 50%
# * = called active by the depositor; / = not tested or not shown. Compounds with a hit are over-represented: about 1.3% of the library has one in this group of screens.
SMILES,PfG6PD inh,HKDC1 inhibitor,Diaphorase inh,Diaph act CS,G6PDH CS
Cc1ccc(CNC(=O)CC(C)S(=O)(=O)c2ccc3c(c2)NC(=O)C(C)S3)cc1 (stereo not drawn),-1,1,/,/,/
Cc1cc(C)c(Nc2cc(S(=O)(=O)O)c(N)c3c2C(=O)c2ccccc2C3=O)c(C)c1,-4,13,80*,0.2,-18
O=C(CSc1nc2ccccc2s1)Nc1cc(C(=O)O)cc(C(=O)O)c1,-2,-3,62*,0.4,7
CCOc1cc(CNc2ccc(O)cc2)cc(Br)c1OCc1ccccc1F,36,5,23,0.8,-14
CN(C)c1c([N+](=O)[O-])cc(N2C(=O)C=CC2=O)cc1[N+](=O)[O-],103*,0,/,/,/
COc1ccc2c(c1)-c1ccccc1S(=O)(=O)N(C)C2,51,-2,/,/,/
CCCCNC(=O)c1ccc(Cn2c(=S)[nH]c3c([nH]c4ccc(OC)cc43)c2=O)cc1,3,5,-2,1,-5
O=C(CCN1CCOCC1)N/N=C/c1cc(Br)cc(Br)c1O,1,-18,63*,0.4,9
CCC(C)Nc1cc(C)c(C#N)c2nc3ccccc3n12 (stereo not drawn),-22,3,/,/,/
Cc1nn(-c2ccc(N3CCOCC3)nn2)c(C)c1CCC(=O)NCc1ccccc1,14,-5,/,/,/
Cc1cccc(-n2c(SCC(=O)N3CCCC3)nc3n[nH]c(C)c3c2=N)c1,3,2,68*,0.3,9
CCOc1ccc(NC(=O)CSc2ccc(-c3ccccn3)nn2)cc1,5,-8,14,0.9,-30
Cc1cc(C)n(-c2nnc(N3CCN(c4ccc(F)cc4)CC3)nn2)n1,-15,0,53*,0.5,2
CC(=O)c1cccc(NC(=O)CSc2ccc(-c3ccco3)nn2)c1,16,16,/,/,/
CC[C@H](C)[C@H]1CNC(=S)N1CC1CCN(CC)CC1,-15,/,/,/,/
COc1ccc(S(=O)(=O)Nc2ccccc2)cc1,2,-3,/,/,/
Cc1ccc(-c2nc3c(c(=O)c4ccccc4n3C)c(=O)n2-c2ccccc2)cc1,23,14,53*,0.5,-6
COc1ccc(-c2ccc(C(=O)O)o2)c([N+](=O)[O-])c1,13,-3,69*,0.3,17
COc1cc(NC(c2ccccc2)c2ccccc2)cc(OC)c1OC,36,2,77*,0.2,15
Cc1cc(Cl)ccc1OCC(=O)Nc1ccccc1C(=O)N1CCOCC1,3,-3,/,/,/
Cc1cc(S(=O)(=O)Nc2ccc(C(=O)NCc3ccncc3)cc2)ccc1F,-18,-4,/,/,/
Cc1ccccc1Nc1nnc(SCc2cc(=O)n3ccsc3n2)s1,40,21,2,1,7
CC(C)c1ccc(S(=O)(=O)/N=C2/C=CC(=O)c3ccccc32)cc1,/,/,31,0.7,55*
CCN(C(=O)Nc1cccc(Cl)c1)c1ccccc1,-1,-3,/,/,/
Cc1cc(C(=O)Nc2nnc(C(F)(F)F)s2)no1,17,0,10,0.9,-17
SMILES,PfG6PD inh,HKDC1 inhibitor,Diaphorase inh,Diaph act CS,G6PDH CS
S=C(Nc1ccc(N2CCOCC2)cc1)Nc1ccc2nc(-c3ccco3)c(-c3ccco3)nc2c1,59,17,64*,0.4,40
Cc1sc2c(c1C)C(=O)NC(c1ccccc1F)N2 (stereo not drawn),75*,-10,/,/,/
O=[N+]([O-])C1=CC=C2C(=NC3(CCCCC3)N2O)C1=NCCO,19,9,76*,0.2,24
O=c1[nH]c2ccccc2c(O)c1-[n+]1ccccc1,40,-8,/,/,/
O=C(NCCO)Nc1ccc2nc(-c3ccco3)c(-c3ccco3)nc2c1,/,/,74*,0.3,31
CN(C)c1ccc(C2Nc3ccccc3C(=O)N2NS(C)(=O)=O)cc1 (stereo not drawn),3,-1,/,/,/
Cc1ccc(-n2c(-c3ccccc3)c[n+]3c2CCC3)cc1,-4,-7,79*,0.2,5
CC(C)CN=Cc1c(O)c([N+](=O)[O-])cc2oc3c(c12)CCCC3,9,9,56*,0.4,-6
Cc1ccc(-c2nnc(SCC(=O)Nc3cccnc3Cl)n2N)cc1,-10,-8,/,/,/
Oc1ccc2ccccc2c1CNc1cnc2ccccc2c1,32,12,60*,0.4,25
Cc1ccc(C(=O)NC(=S)Nc2cccc3nsnc23)cc1,58,8,59*,0.4,8
C=C(C)C1CC=C(C)/C(=N\NC(=S)Nc2ccc(C)cc2)C1 (stereo not drawn),-9,-5,66*,0.3,5
COc1ccc(-c2cc3cc(F)ccc3cn2)cc1,24,8,/,/,/
S=c1[nH]nc(-c2cccnc2)n1/N=C/c1ccccc1,7,-3,/,/,/
Cc1ccc(C(=O)O)cc1S(=O)(=O)Nc1ccccc1C(=O)NC1CC1,-2,-4,/,/,/
CCOC(=O)C1CCN(C(=O)c2c(C)oc3c2C(=O)c2ccccc2C3=O)CC1,31,11,11,0.9,60*
Cc1ccc2[nH]c(=O)c(C(c3nnnn3C3CCCC3)N3CCCc4ccccc43)cc2c1 (stereo not drawn),20,22,62*,0.4,0
COc1cc2c(cc1NC(=O)Nc1ccc(C)cc1)oc1ccccc12,2,4,12,0.9,-3
CC1(NC(=S)Nc2ccc3ccccc3c2)CCS(=O)(=O)C1 (stereo not drawn),7,4,/,/,/
CC(C)c1ccc([N+](=O)[O-])cc1S(=O)(=O)N1CCN(C)CC1,18,-7,/,/,/
CCOC(=O)CC(=O)CSc1nc2c(sc(=S)n2-c2ccccc2)c(=O)[nH]1,-1,16,48,0.5,1
Oc1ccc(N=Cc2ccc(-c3cccs3)s2)cc1,72*,15,31,0.7,26
N#CC1=C(N)Oc2n[nH]c(-c3cccs3)c2C1c1ccsc1 (stereo not drawn),-11,8,60*,0.4,5
COc1cccc(-n2sc3c(c2=S)-c2cc(OC)ccc2NC3(C)C)c1,23,2,28,0.7,5
Cc1cccc(C(=O)NC2C(=O)NNC2c2ccc(Cl)cc2)c1 (stereo not drawn),10,-2,52*,0.5,13
